Reference: ChEMBL document CHEMBL1125461, “Analogues of platelet activating factor. 6. Mono- and bis-aryl phosphate antagonists of platelet activating factor” (J Med Chem, 1992)

Experiments:
Assay type in all cases: functional; call rule not given here
Oryctolagus cuniculus [1] = species: Oryctolagus cuniculus; assay: Compound was tested for its ability to inhibit PAF induced platelet aggregation in rabbit at a dose of 10 uM
Mus musculus [2] = assay: Compound was tested for protecting PAF-induced lethality in mouse at a dose of 0.5 mg/kg (Out of 41)
Method in brief: (§1)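 Female Swiss-Webster mice (20–25 g) were dosed ip with compound in saline at 10 mL/kg, and controls got saline alone. Thirty minutes later, racemic C16-PAF in saline was given as an iv tail-vein bolus at 10 mL/kg (75–150 µg/kg PAF). Survival was checked at 1.5 h and was recorded as dead/total.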

Mus musculus [3] = assay: Compound was tested for protecting PAF-induced lethality in mouse at a dose of 0.5 mg/kg (Out of 9); method in brief: as §1
Mus musculus [4] = assay: Compound was tested for protecting PAF-induced lethality in mouse at a dose of 0.5 mg/kg (Out of 38); method in brief: as §1
Oryctolagus cuniculus [5] = assay: Compound was tested for protecting PAF-induced lethality in rabbit at a dose of 3 mg/kg (Out of 2)
Mus musculus [6] = assay: Compound was tested for protecting PAF-induced lethality in mouse at a dose of 2.5 mg/kg (Out of 10); method in brief: as §1
Mus musculus [7] = assay: Compound was tested for protecting PAF-induced lethality in mouse at a dose of 1.25 mg/kg (Out of 10); method in brief: as §1
Oryctolagus cuniculus [8] = assay: Compound was tested for protecting PAF-induced lethality in rabbit at a dose of 2.5 mg/kg (Out of 2)
Method in brief: (§2)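 Rabbits got compound iv 15 min before an iv challenge of L-C16-PAF at 150 µg/kg, made from a methanol stock diluted in saline. Controls were saline-treated. Survival was checked at 1 h and was recorded as dead/total.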

Mus musculus [9] = assay: Compound was tested for protecting PAF-induced lethality in mouse at a dose of 1 mg/kg (Out of 10); method in brief: as §1
Mus musculus [10] = assay: Compound was tested for protecting PAF-induced lethality in mouse at a dose of 0.5 mg/kg (Out of 11); method in brief: as §1
Oryctolagus cuniculus [11] = assay: Compound was tested for protecting PAF-induced lethality in rabbit at a dose of 5 mg/kg (Out of 5); method in brief: as §2
Oryctolagus cuniculus [12] = assay: Compound was tested for protecting PAF-induced lethality in rabbit at a dose of 2.5 mg/kg (Out of 4); method in brief: as §2
Oryctolagus cuniculus [13] = assay: Compound was tested for protecting PAF-induced lethality in rabbit at a dose of 1 mg/kg (Out of 11); method in brief: as §2
Mus musculus [14] = assay: Compound was tested for protecting PAF-induced lethality in mouse at a dose of 0.5 mg/kg (Out of 830); method in brief: as §1
Mus musculus [15] = assay: Compound was tested for protecting PAF-induced lethality in mouse at a dose of 0.5 mg/kg (Out of 220); method in brief: as §1
Mus musculus [16] = assay: Compound was tested for protecting PAF-induced lethality in mouse at a dose of 1 mg/kg (Out of 88); method in brief: as §1
Oryctolagus cuniculus [17] = assay: Compound was tested for protecting PAF-induced lethality in rabbit at a dose of 1 mg/kg (Out of 3); method in brief: as §2
Oryctolagus cuniculus [18] = assay: Compound was tested for protecting PAF-induced lethality in rabbit at a dose of 10 mg/kg (Out of 5); method in brief: as §2
Oryctolagus cuniculus [19] = assay: Compound was tested for protecting PAF-induced lethality in rabbit at a dose of 5 mg/kg (Out of 3); method in brief: as §2
Mus musculus [20] = assay: Compound was tested for protecting PAF-induced lethality in mouse at a dose of 1 mg/kg (Out of 74); method in brief: as §1
Oryctolagus cuniculus [21] = assay: Compound was tested for protecting PAF-induced lethality in rabbit at a dose of 10 mg/kg (Out of 2); method in brief: as §2
Mus musculus [22] = assay: Compound was tested for protecting PAF-induced lethality in mouse at a dose of 2.5 mg/kg (Out of 16); method in brief: as §1
Oryctolagus cuniculus [23] = assay: Compound was tested for protecting PAF-induced lethality in rabbit at a dose of 1 mg/kg (Out of 2); method in brief: as §2
Mus musculus [24] = assay: Compound was tested for protecting PAF-induced lethality in mouse at a dose of 0.5 mg/kg (Out of 49); method in brief: as §1
Mus musculus [25] = assay: Compound was tested for protecting PAF-induced lethality in mouse at a dose of 10 mg/kg (Out of 12); method in brief: as §1
Mus musculus [26] = assay: Compound was tested for protecting PAF-induced lethality in mouse at a dose of 0.5 mg/kg (Out of 10); method in brief: as §1
Mus musculus [27] = assay: Compound was tested for protecting PAF-induced lethality in mouse at a dose of 1 mg/kg (Out of 12); method in brief: as §1
Mus musculus [28] = assay: Compound was tested for protecting PAF-induced lethality in mouse at a dose of 10 mg/kg (Out of 13); method in brief: as §1
Oryctolagus cuniculus [29] = species: Oryctolagus cuniculus; assay: Compound was tested for its ability to inhibit PAF induced platelet aggregation in rabbit at a dose of 50 uM
Oryctolagus cuniculus [30] = species: Oryctolagus cuniculus; assay: Compound was tested for its ability to inhibit PAF induced platelet aggregation in rabbit (No inhibition observed at a compound concentration up to 10 uM)
Mus musculus [31] = assay: Compound was tested for protecting PAF-induced lethality in mouse at a dose of 10 mg/kg (Out of 10); method in brief: as §1
Mus musculus [32] = assay: Compound was tested for protecting PAF-induced lethality in mouse at a dose of 0.5 mg/kg (Out of 23); method in brief: as §1

How did the Inhibition (Oryctolagus cuniculus [1]) turn out when `CCCCCCCCCCCCCCCCOCC(COP(=O)(O)Oc1cccc(C/N=C(\S)Nc2ccccc2)c1)OC` (stereo not drawn) was run?
The Inhibition was 22%.

For `CCCCCCCCCCCCCCOc1ccc(OP(=O)([O-])Oc2cccc(C[n+]3csc(C)c3)c2)c(OC)c1`, which Lethality (Mus musculus [2]) is on record?
Its Lethality is 16 dead/total.

Which Lethality (Mus musculus [3]) does the source give for `CCCCCCCCCCCCCCOc1cccc(OP(=O)([O-])Oc2cccc(C[n+]3ccsc3)c2)c1OC` here?
Its Lethality is 4 dead/total.

With `CCCCCCCCCCCCCCOc1cccc(OP(=O)([O-])Oc2cccc(C[n+]3csc(C)c3)c2)c1C(C)=O` as the molecule, how does the Lethality (Mus musculus [4]) read?
The Lethality was 18 dead/total.

How did the Lethality (Oryctolagus cuniculus [5]) turn out when `CCCCCCCCCCCCOc1cccc(OCC(COP(=O)([O-])Oc2cccc(C[n+]3csc(C)c3)c2)OC)c1` (stereo not drawn) was run?
Its Lethality is 1 dead/total.

How did the Lethality (Mus musculus [6]) turn out when `CCCCCCCCCCCCCCCCCCNC(=O)OCC(COP(=O)([O-])Oc1ccccc1C[n+]1ccsc1)OC` (stereo not drawn) was run?
Its Lethality is 0 dead/total.

`CCCCCCCCCCCCCCCCOCC(COP(=O)([O-])Oc1cccc(C[n+]2ccsc2)c1)OC` (stereo not drawn) was tested. Which Lethality (Mus musculus [7]) did it give?
Its Lethality is 2 dead/total.

And the Lethality (Oryctolagus cuniculus [8])?
The Lethality was 1 dead/total.

Which Lethality (Mus musculus [9]) does the source give for `CCCCCCCCCCCCCCOc1cccc(OP(=O)([O-])Oc2cccc(C[n+]3ccsc3)c2)c1C(=O)OC` here?
Its Lethality is 5 dead/total.

And the Lethality (Mus musculus [10])?
The Lethality was 11 dead/total.

With `CCCCCCCCCCCCCCOc1cccc(OP(=O)([O-])Oc2cccc(C[n+]3csc(C)c3)c2)c1C(=O)OC` as the molecule, how does the Lethality (Oryctolagus cuniculus [11]) read?
The Lethality was 0 dead/total.

What about the Lethality (Mus musculus [9]) of the same molecule?
The Lethality was 3 dead/total.

And the Lethality (Oryctolagus cuniculus [12])?
The Lethality was 0 dead/total.

And the Lethality (Oryctolagus cuniculus [13])?
Its Lethality is 6 dead/total.

What about the Lethality (Mus musculus [14]) of the same molecule?
Its Lethality is 165 dead/total.

Which Lethality (Mus musculus [10]) does the source give for `CCCCCCCCCCCCOc1cccc(OCC(COP(=O)([O-])Oc2cccc(C[n+]3ccsc3)c2)OC)c1C` (stereo not drawn) here?
The Lethality was 1 dead/total.

For `CCCCCCCCCCCCCCCCOCC(COP(=O)([O-])Oc1ccccc1C[n+]1ccsc1)OC` (stereo not drawn), which Lethality (Oryctolagus cuniculus [8]) is on record?
Its Lethality is 1 dead/total.

What does the source list for `CCCCCCCCCCCCCCOc1cccc(OP(=O)([O-])Oc2cccc(C[n+]3csc(C)c3)c2)c1OC`?
Lethality (Mus musculus [15]): 80 dead/total; Lethality (Mus musculus [16]): 24 dead/total; Lethality (Oryctolagus cuniculus [17]): 2 dead/total; Lethality (Oryctolagus cuniculus [18]): 0 dead/total; Lethality (Oryctolagus cuniculus [19]): 1 dead/total; Lethality (Mus musculus [20]): 40 dead/total

What does the source list for `CCCCCCCCCCCCOc1cccc(OCC(COP(=O)([O-])Oc2cccc(C[n+]3csc(C)c3)c2)OCC)c1C` (stereo not drawn)?
Lethality (Oryctolagus cuniculus [21]): 0 dead/total; Lethality (Mus musculus [22]): 0 dead/total; Lethality (Oryctolagus cuniculus [23]): 1 dead/total; Lethality (Mus musculus [24]): 23 dead/total; Lethality (Mus musculus [25]): 6 dead/total; Lethality (Oryctolagus cuniculus [8]): 1 dead/total

With `CCCCCCCCCCCCCCc1cccc(OCC(COP(=O)([O-])Oc2cccc(C[n+]3ccsc3)c2)OC)c1` (stereo not drawn) as the molecule, how does the Lethality (Mus musculus [26]) read?
Its Lethality is 0 dead/total.

And the Lethality (Oryctolagus cuniculus [8])?
Its Lethality is 1 dead/total.

Which Lethality (Mus musculus [27]) does the source give for `CCCCCCCCCCCCCCOc1cccc(OP(=O)([O-])Oc2cccc(C[n+]3c(C)sc(C)c3C)c2)c1OC` here?
The Lethality was 9 dead/total.

What about the Lethality (Mus musculus [28]) of the same molecule?
The Lethality was 6 dead/total.

What does the source list for `CCCCCCCCCCCCCCCCOCC(COP(=O)([O-])Oc1cccc(C[n+]2csc(C)c2)c1)OC` (stereo not drawn)?
Lethality (Mus musculus [7]): 4 dead/total; Lethality (Oryctolagus cuniculus [8]): 1 dead/total

For `CCCCCCCCCCCCOc1cc(OP(=O)([O-])Oc2cccc(C[n+]3ccsc3)c2)c(C(C)(C)C)cc1C(C)(C)C`, which Inhibition (Oryctolagus cuniculus [29]) is on record?
The Inhibition was 15%.

What about the Lethality (Oryctolagus cuniculus [8]) of the same molecule?
The Lethality was 2 dead/total.

For `CCCCCCCCCCCCCCOc1cccc(OP(=O)([O-])Oc2cccc(CC[n+]3csc(C)c3)c2)c1OC`, which IC50 (Oryctolagus cuniculus [30]) is on record?
The IC50 was “Not Active”.

For `CCCCCCCCCCCCCCOc1ccc(C(=O)c2ccccc2)c(OP(=O)([O-])Oc2cccc(C[n+]3csc(C)c3)c2)c1`, which Lethality (Mus musculus [9]) is on record?
The Lethality was 3 dead/total.

What about the Lethality (Mus musculus [31]) of the same molecule?
Its Lethality is 0 dead/total.

`CCCCCCCCCCCCOc1cc(C(C)(C)C)c(OP(=O)([O-])Oc2cccc(C[n+]3csc(C)c3)c2)cc1C(C)(C)C` was tested. Which Lethality (Oryctolagus cuniculus [8]) did it give?
Its Lethality is 0 dead/total.

How did the Inhibition (Oryctolagus cuniculus [29]) turn out when `CCCCCCCCCCCCCCOc1cccc(OP(=O)([O-])Oc2cccc(C[N+]3=CN=CC3)c2)c1OC` was run?
The Inhibition was 12%.

`CCCCCCCCCCCCCCOc1ccc(OP(=O)([O-])Oc2cccc(C[n+]3csc(C)c3)c2)c(C(C)=O)c1` was tested. Which Lethality (Mus musculus [32]) did it give?
Its Lethality is 6 dead/total.
